IDE act – boosts human insulin-degrading enzyme activity in HEK cells; FAbeta-B cleavage, fluorescence polarization; 0% vehicle, 100% cell-free pure enzyme wells; activation, % at 5.96 µM; 340,000 tested, 0.073% active; AID 493087;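 active means activation above the mean of all tested compounds plus 3 SD, set per screening campaign, cut at about 17% in these data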
TPT1 inhibitor – inhibitors of Candida albicans tRNA 2'-phosphotransferase TPT1; recombinant caTPT1, FP RNA substrate dephosphorylation; inhibition, % at 5 µM; 300,000 tested, 0.81% active; AID 1962;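 active means inhibition above the mean of all tested compounds plus 3 SD, set per screening campaign, cut at about 24% in these data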;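 further: plate controls were DMSO alone for no effect and ferristatin control at 100 nM for full effect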
proCasp7 act – activates human procaspase-7, counter-screen for procaspase-3 activators | P55210 | recombinant procaspase-7, Ac-DEVD-pNA absorbance 405 nm; D23A/D198A/D206A triple mutant, cannot self-cleave; scale: DMSO 0, 5 µM enzyme 100 | activation, % at 8.5 µM | 330,000 tested, 0.093% active;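 active means percent activation above the screen-wide mean plus 3 SD, cut at about 25% in these data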
Target sequence (P55210 whole entry D23A/D198A/D206A): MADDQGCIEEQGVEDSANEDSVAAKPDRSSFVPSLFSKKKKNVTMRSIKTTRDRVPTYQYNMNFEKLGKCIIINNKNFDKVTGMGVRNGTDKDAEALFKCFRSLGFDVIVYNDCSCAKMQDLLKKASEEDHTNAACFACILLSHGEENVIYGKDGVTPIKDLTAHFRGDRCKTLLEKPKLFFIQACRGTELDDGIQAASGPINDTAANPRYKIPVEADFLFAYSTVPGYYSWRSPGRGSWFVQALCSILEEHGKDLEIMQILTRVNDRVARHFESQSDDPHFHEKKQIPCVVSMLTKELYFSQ
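Test system: Procaspase-7 triple mutant (PC-7 D3A). Also added: Ac-DEVD-pNA substrate, 400 µM as added. Schedule: 1 h enzyme–compound preincubation and 2 h substrate reaction, both 25 °C. Signal: p-Nitroaniline absorbance at 405 nm, read at 0 and 120 min. Control set: low DMSO alone, high DMSO plus 5 µM PC-7.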
IDE cell inh – inhibitors of human insulin-degrading enzyme in cells; AID 434962; 320,000 tested, 0.41% active; HEK cells, FAbetaB cleavage, fluorescence polarization; P14735; inhibition, % at 5.59 µM;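 active means percent inhibition above the average of all tested compounds plus 3 SD, set per screening campaign, cut at about 16% in these data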;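 further: IDE supplied by intact live HEK cells; FP after avidin binding of uncleaved biotin substrate so inhibition keeps polarization high; 0% = DMSO wells and 100% = 60 µM reference IDE inhibitor Ii1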
proCasp3 act – activates human procaspase-3; 330,000 tested, 0.11% active; AID 463141; activation, % at 8.5 µM; recombinant procaspase-3 D3A, Ac-DEVD-pNA absorbance 405 nm;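 active means activation above the mean of all tested compounds plus 3 SD, cut at about 21% in these data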;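 further: 0% = DMSO alone and 100% = DMSO wells spiked with extra 5 µM PC-3 D3A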
Target sequence (P42574 whole entry D9A/D28A/D175A): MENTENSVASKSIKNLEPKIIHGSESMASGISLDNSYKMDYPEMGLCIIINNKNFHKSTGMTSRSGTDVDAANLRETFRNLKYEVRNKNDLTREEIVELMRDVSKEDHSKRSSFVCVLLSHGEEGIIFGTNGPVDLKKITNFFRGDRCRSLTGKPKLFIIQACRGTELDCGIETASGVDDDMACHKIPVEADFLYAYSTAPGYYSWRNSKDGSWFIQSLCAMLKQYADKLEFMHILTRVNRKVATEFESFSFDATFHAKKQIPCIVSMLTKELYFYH
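Test system: Procaspase-3 D3A mutant, all three cleavage aspartates alanine | Dosing: Single dose, 8.5 µM nominal compound, 0.8% DMSO | Schedule: 1 h preincubation, 2 h reaction | Technique: 405 nm absorbance of p-nitroaniline, reads at 0 and 120 min | Repeats: One well per compound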
TPT1 inh confirm – confirmation of Candida albicans TPT1 inhibitors. shares compounds with TPT1 inhibitor. recombinant caTPT1, fluorescence polarization, RNase T1 coupled. inhibition, % at 5 µM. 2,400 tested, 74% active;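 active means inhibition above the primary screen limit, the mean inhibition of all tested compounds plus 3 SD, cut at about 25% in these data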
RNase T1 inh – counter-screen for TPT1 inhibitors: inhibitors of Aspergillus oryzae RNase T1; shares compounds with TPT1 inhibitor; 2,400 tested, 83% active; AID 2153; inhibition, % at 5 µM; RNase T1 cleavage, fluorescence polarization, 1536-well;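 active means inhibition above the solvent-only control well mean plus 3 SD, limit set per screening run, cut at about 23% in these data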;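 further: plate controls were DMSO wells with enzyme for no effect and wells without RNase T1 for full effect; inhibitors block cleavage so intact labeled substrate keeps polarization high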
Target sequence (P00651 whole entry, looked up): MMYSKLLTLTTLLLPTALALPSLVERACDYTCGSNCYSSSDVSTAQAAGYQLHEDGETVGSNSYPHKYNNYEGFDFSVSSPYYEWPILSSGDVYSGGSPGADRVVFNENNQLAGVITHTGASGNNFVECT
* hit, by the source's call; x = no result given. A selection: hits, their analogues and other compounds. The true share with any hit is near 1.2%.

SMILES	IDE act	TPT1 inhibitor	proCasp7 act	IDE cell inh	proCasp3 act	others
Cc1ccnc(NS(=O)(=O)c2ccc(N=Cc3c(O)n(C)c(=O)n(C)c3=O)cc2)n1	-10.3	85.1*	-7.4	4.5	-2.3	TPT1 inh confirm=62.4*;RNase T1 inh=77.2*
CCCSP1(=S)NCCCO1 (stereo not given)	-1.2	-0.9	5.5	3.3	5.1
C=CCOC(=O)C1C(C(=O)O)C2(Cl)C(Cl)=C(Cl)C1(Cl)C2(Cl)Cl (stereo not given)	-1.9	x	x	x	x
CCOC(=O)c1c(-n2c(C)cc(/C=C3\C(=O)NC(=O)N(C)C3=O)c2C)sc2c1CCCC2	2.0	17.3	-13.7	6.9	-2.9
O=C1Nc2cc(C(=O)N3CCC4(CC3)OCCO4)ccc2NC1CSCc1cccc(F)c1 (stereo not given)	x	61.0*	-3.2	4.3	-8.6	TPT1 inh confirm=95.8*;RNase T1 inh=100.9*
Cc1nc2ccccc2c(=O)n1-c1cccc(C(F)(F)F)c1	3.3	-3.8	-10.7	3.1	-4.6
COc1ccc(-c2nn(CCC#N)cc2C(=O)Nc2ccc(C(C)=O)cc2)cc1[N+](=O)[O-]	1.8	-6.2	6.2	3.5	4.8
CCCCn1c(O)c(C(C)=NCCc2c[nH]c3ccccc23)c(=O)[nH]c1=O	6.2	-2.5	-6.0	4.4	7.6
CCCCc1nc2ccccc2c(=O)n1-c1ccc(Cl)cc1[N+](=O)[O-]	1.6	3.7	-4.1	-4.3	7.0
CCN1C(=O)C(=Cc2ccc(N3CCOCC3)o2)C(=O)N(CC)C1=S	-44.6	111.9*	-11.9	11.8	-6.3	TPT1 inh confirm=146.3*;RNase T1 inh=136.8*
O=C1NC(=S)N(c2ccc(F)cc2)C(=O)/C1=C/c1ccco1	x	78.3*	-10.8	3.5	-14.5
COc1ccc(OC)c(-n2c(O)c(/C=C3\C=Nc4ccccc43)c(=O)[nH]c2=O)c1	1.6	15.0	-12.5	5.8	-6.8
CC(C)c1oc(=O)cc2c1[C@@H](O)[C@H]1OC(=O)[C@@]3(C)C[C@@H](O)[C@@H](O)[C@@]2(C)C13 (stereo not given in full)	2.3	-3.6	4.1	8.2	13.5
CN1C(=O)C(=Cc2ccc(Sc3ccccc3)o2)C(=O)N(C)C1=S	-12.2	36.5*	-7.8	3.6	2.0	TPT1 inh confirm=23.8;RNase T1 inh=37.5*
C=CCn1c(O)c(C(C)=NCCCN(C)C)c(=O)[nH]c1=O	6.2	-0.9	6.7	6.2	-2.0
C=CCn1c(O)c(/C=C2\C=Nc3ccccc32)c(=O)[nH]c1=O	x	35.5*	-1.5	-3.0	2.9	TPT1 inh confirm=13.5;RNase T1 inh=20.6
CCN(CC)CCOC(=O)c1ccc(N=Cc2c(O)[nH]c(=O)[nH]c2=O)cc1	3.7	60.3*	-4.9	3.1	-8.4	TPT1 inh confirm=70.0*;RNase T1 inh=86.6*
CN1CCN(c2ccc(/C=C3\C(=O)NC(=S)N(c4cccc(Br)c4)C3=O)o2)CC1	-35.7	131.7*	-5.6	2.0	-14.7	TPT1 inh confirm=151.8*;RNase T1 inh=142.3*
Cc1cc(/C=C2\C(=O)NC(=O)N(Cc3ccco3)C2=O)c(C)n1-c1ccc(O)cc1	-1.2	19.5	-3.4	0.2	4.4
COc1ccc(N=Cc2c(O)n(-c3ccc(C)cc3)c(=O)[nH]c2=O)cc1	x	-1.8	10.7	-4.6	-4.5
O=C1NC(=O)C(CCc2ccccn2)(Cc2ccc3c(c2)OCO3)C(=O)N1CCc1ccccc1 (stereo not given)	2.5	4.5	0.8	11.5	2.6
CC1=CC2OC3CC4OC(=O)C=CC=CC(=O)OCCC(C)C(O)C(=O)OCC2(CC1)C4(C)C31CO1 (stereo not given)	3.4	x	x	x	x
O=C(c1cn(Cc2ccccc2F)c2ncccc12)C(F)(F)F	6.9	-3.6	14.4	1.1	5.5
Cc1cc(/C=C2\C(=O)NC(=O)N(Cc3ccccc3Cl)C2=O)c(C)n1-c1ccc(C(=O)O)cc1	-4.1	60.3*	-11.5	2.6	-2.9	TPT1 inh confirm=16.9;RNase T1 inh=24.1*
O=C1CCCN1CC#CCN1CCCC1	-1.3	0.1	0.3	4.4	1.9
SMILES	IDE act	TPT1 inhibitor	proCasp7 act	IDE cell inh	proCasp3 act	others
COC(=O)C1=C(c2ccc(OC(F)(F)F)cc2)C[C@@H]2CC[C@H]1N2C(=O)NC(C)C	5.2	x	12.0	-4.8	-0.1
Clc1ccc(C(c2ccc(Cl)cc2)n2cc[n+](CC(OCc3ccc(Cl)cc3Cl)c3ccc(Cl)cc3Cl)c2)cc1 (stereo not given)	18.6*	-1.1	-2.1	-5.0	-5.8
c1cncc(CNC2CCCCC2)c1	0.1	-1.8	-1.1	2.4	7.7
CN(C)/C=C1/C(=O)NC(=O)N(CCNc2ncc(C(F)(F)F)cc2Cl)C1=O	-0.9	29.4*	-9.7	2.1	4.1	TPT1 inh confirm=23.7;RNase T1 inh=33.8*
Cn1c(O)c(/C=N/NC(=O)c2ccncc2)c(=O)n(C)c1=S	x	116.3*	-26.5	2.6	-14.4	TPT1 inh confirm=100.7*;RNase T1 inh=110.5*
C=CCN1C(=O)/C(=C/c2ccc(Br)s2)C(=O)NC1=S	-10.1	27.6*	-16.0	-3.1	-3.3	TPT1 inh confirm=15.1;RNase T1 inh=23.7*
O=c1[nH]oc2c1CCNC2	6.1	2.4	6.9	-0.7	2.3
C#CC1(O)CCC2C3CCC4=C/C(=N/OCC(=O)NCC(=O)NC(C(=O)O)C(C)C)CC[C@]4(C)C3CC[C@@]21C (stereo not given in full)	6.1	x	x	x	x
Cc1cccc(N2C(=O)NC(=O)/C(=C\c3cccn3-c3ccc(Cl)cc3)C2=O)c1	-6.1	5.8	-5.9	-1.2	0.0
Cn1c(O)c(/C=C/C=Nc2ccccc2)c(=O)n(C)c1=O	-4.6	104.4*	-10.5	7.4	-10.7	TPT1 inh confirm=110.7*;RNase T1 inh=117.9*
Cc1ccc2c(c1)=C/C(=C\c1c(O)[nH]c(=S)[nH]c1=O)C(=O)N=2	x	-1.3	-17.8	16.4*	-13.3
CCCCn1c(O)c(/C=N/NC(=O)c2ccncc2)c(=O)[nH]c1=S	5.6	29.6*	-28.7	1.1	-26.4	TPT1 inh confirm=19.8;RNase T1 inh=28.5*
CCn1c(O)c(C=Nc2ccc(S(N)(=O)=O)cc2)c(=O)n(CC)c1=S	-4.4	19.5	-12.4	5.5	-3.5
CN1C(=O)C(=Cc2ccc(N3CCOCC3)o2)C(=O)N(C)C1=S	-6.6	56.8*	-18.1	0.4	-3.6	TPT1 inh confirm=114.3*;RNase T1 inh=118.0*
CC1CCC(C(C)C)C(OC(=O)Cn2c(COc3ccccc3)[n+](C)c3ccccc32)C1 (stereo not given)	21.0*	0.5	5.0	-9.6	-8.6
Cc1ccc(N2C(=O)/C(=C/c3ccc(CN(CCC#N)S(C)(=O)=O)o3)C(=O)NC2=S)cc1C	x	46.0*	-22.4	10.2	-12.5	TPT1 inh confirm=47.6*;RNase T1 inh=57.3*

Source: PubChem
